Assay results reported in ChEMBL document CHEMBL2086376, “Total synthesis of 2''',5'''-diepisilvestrol and its C1''' epimer: key structure activity relationships at C1''' and C2'''” (J Nat Prod, 2012).
Active and inactive are the calls of the source. The rule behind the calls is not given here.

How the values were obtained:
Oryctolagus cuniculus = species: Oryctolagus cuniculus; assay: Inhibition of translation in rabbit reticulocyte lysate by luciferase assay; type: functional
Outline: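 Cell-free translation in rabbit reticulocyte lysate, final KCl 135 mM, programmed with 8 μg/mL capped FF/HCV/Ren bicistronic mRNA. Firefly and Renilla luciferase activities were the read-out.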

[1] = Cytotoxicity against human breast cancer cells; type: functional; details: Cancer cell lines, read-out: ED50 (the source's name)
[2] = Cytotoxicity against human lung cancer cells; type: functional; details: Cancer cell lines, read-out: ED50 (the source's name)
Leukemia cell = assay: Anticancer activity in patient with chronic lymphocytic leukemia; type: functional; details: Homo sapiens, read-out: LC50 (the source's name)
A549 = assay: Cytotoxicity against human A549 cells; type: functional, cell-based
[3] = Cytotoxicity against human colon cancer cells; type: functional, cell-based; details: Cancer cell lines

Structure (SMILES) | inhibition (Oryctolagus cuniculus) | EC50 [1] [nM] | EC50 [2] [nM] | also measured
COC(=O)[C@H]1[C@@H](O)[C@@]2(O)c3c(OC)cc(O[C@@H]4O[C@@H]([C@H](O)CO)CO[C@H]4OC)cc3O[C@@]2(c2ccc(OC)cc2)[C@@H]1c1ccccc1 [SILVESTROL] |  | 1.5 | 1.2 | CC50 (Leukemia cell): 6.9 nM
COC(=O)[C@H]1[C@@H](O)[C@@]2(O)c3c(OC)cc(O[C@@H]4O[C@@H]([C@@H](O)CO)CO[C@H]4OC)cc3O[C@@]2(c2ccccc2)[C@@H]1c1ccccc1 |  |  |  | IC50 (A549): 130 nM; IC50 [3]: 10 nM

Further lines, with some results ahead:

inhibition (Oryctolagus cuniculus) | Structure (SMILES) | EC50 [1] [nM] | EC50 [2] [nM] | also measured
Active | COC(=O)[C@H]1[C@@H](O)[C@@]2(O)c3c(OC)cc(O[C@@H]4O[C@@H]([C@H](O)CO)CO[C@@H]4OC)cc3O[C@@]2(c2ccc(OC)cc2)[C@@H]1c1ccccc1 | 1.5 | 1.2 | 
Active | COC(=O)[C@H]1[C@@H](O)[C@@]2(O)c3c(OC)cc(O[C@@H]4O[C@@H]([C@@H](O)CO)CO[C@@H]4OC)cc3O[C@@]2(c2ccc(OC)cc2)[C@@H]1c1ccccc1 |  |  | 
inactive | COC(=O)[C@H]1[C@@H](O)[C@@]2(O)c3c(OC)cc(O[C@H]4O[C@@H]([C@@H](O)CO)CO[C@@H]4OC)cc3O[C@@]2(c2ccc(OC)cc2)[C@@H]1c1ccccc1 |  |  | 
